Reference: ChEMBL document CHEMBL1152861, “Synthesis and serotonin receptor activity of the arylpiperazine alkyl/propoxy derivatives of new azatricycloundecanes” (Eur J Med Chem, 2009)
pKi: −log10 of the molar value. Calls of active or inactive are those of the source. The calls are words filed in the database; no cut-off is given here.

Legend:
[1] = biological target: T1, 5-hydroxytryptamine receptor 1A (Rattus norvegicus, UniProt P19327); assay: Displacement of [3H]8-OH-DPAT from 5HT1A receptor in rat hippocampal membranes; type: cell membranes, Hippocampus, Membrane
T1 sequence (P19327 whole entry): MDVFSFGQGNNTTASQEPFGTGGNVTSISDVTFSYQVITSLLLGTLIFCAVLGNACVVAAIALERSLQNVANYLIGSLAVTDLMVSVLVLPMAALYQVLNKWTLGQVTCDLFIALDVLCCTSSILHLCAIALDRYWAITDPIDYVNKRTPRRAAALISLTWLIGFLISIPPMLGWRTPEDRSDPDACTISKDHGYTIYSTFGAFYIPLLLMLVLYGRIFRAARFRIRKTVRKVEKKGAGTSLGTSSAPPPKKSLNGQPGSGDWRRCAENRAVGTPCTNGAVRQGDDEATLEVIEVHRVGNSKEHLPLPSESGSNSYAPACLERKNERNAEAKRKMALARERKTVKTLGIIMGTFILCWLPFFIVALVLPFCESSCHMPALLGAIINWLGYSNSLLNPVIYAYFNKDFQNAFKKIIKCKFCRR

[2] = biological target: 5-hydroxytryptamine receptor 2A (Homo sapiens, UniProt P28223); assay: Displacement of [3H]ketanserin from 5HT2A receptor
[3] = tested on: Mus musculus; assay: Neurotoxicity in Albino Swiss mouse administered intraperitoneally dose equivalent to 0.1 of LD50 after 30 mins measured for 1 min by chimney test; type: toxicity, organism-based; conditions: in vivo, ip
How it was run: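 Male Albino Swiss mice (20-24 g), i.p. suspension in 1% Tween 80 at 0.1 mL/10 g body weight, with vehicle controls and 8 mice per group. Tested 30 min post-dose by having mice climb backwards up a plastic tube (3 cm inner diameter, 25 cm long). Failing three tasks within 60 s scored as motor impairment, reported as % of animals failing.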

[4] = tested on: Mus musculus; assay: Anxiolytic activity in Albino Swiss mouse assessed as number of punished crossing administered intraperitoneally dose equivalent to 0.1 of LD50 after 30 mins measured for 1 min by four-plate test; type: functional, organism-based
How it was run: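 Male Albino Swiss mice (20-24 g), 8 per group, received ip compound in 1% Tween 80 (0.1 mL/10 g) at a dose equal to 0.1 of LD50; vehicle controls. Four-plate test 30 min later; punished crossings counted over 1 min.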

[5] = tested on: Mus musculus; assay: Effect on spontaneous locomotor activity in Albino Swiss mouse administered intraperitoneally dose equivalent to 0.1 of LD50 after 30 mins measured for 60 min by automatic photoresistor actometer
[6] = tested on: Mus musculus; assay: Antidepressive activity in Albino Swiss mouse assessed as total immobility time at 2.5 mg/kg, ip after 30 mins measured for 4 mins by forced swimming test; type: functional; conditions: route intraperitoneal
How it was run: (§1)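 Forced swimming test in male Albino Swiss mice (20-24 g), 8 per group. Compounds given ip as suspensions in 1% Tween 80, 0.1 mL/10 g, at doses of 0.1-0.00635 of LD50, 30 min before test; imipramine 15 mg/kg ip as reference; controls got vehicle. Mice swam 6 min in a glass cylinder with 15 cm of 25 °C water; total immobility time scored; mean ± SEM.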

[7] = tested on: Mus musculus; assay: Antidepressive activity in Albino Swiss mouse assessed as total immobility time at 10 mg/kg, ip after 30 mins measured for 4 mins by forced swimming test; type: functional; conditions: route intraperitoneal; how it was run: as §1
[8] = tested on: Mus musculus; assay: Antidepressive activity in Albino Swiss mouse assessed as total immobility time at 1.25 mg/kg, ip after 30 mins measured for 4 mins by forced swimming test; type: functional; conditions: route intraperitoneal; how it was run: as §1
[9] = tested on: Mus musculus; assay: Antidepressive activity in Albino Swiss mouse assessed as total immobility time at 5 mg/kg, ip after 30 mins measured for 4 mins by forced swimming test; type: functional; conditions: route intraperitoneal; how it was run: as §1
[10] = tested on: Mus musculus; assay: Antidepressive activity in Albino Swiss mouse assessed as total immobility time at 20 mg/kg, ip after 30 mins measured for 4 mins by forced swimming test; type: functional; conditions: route intraperitoneal; how it was run: as §1
[11] = tested on: Mus musculus; assay: Antidepressive activity in Albino Swiss mouse assessed as total immobility time at 15 mg/kg, ip after 30 mins measured for 4 mins by forced swimming test; type: functional; conditions: route intraperitoneal; how it was run: as §1
[12] = Selectivity ratio of Ki for 5HT2A receptor to Ki for rat 5HT1A receptor

5-hydroxytryptamine receptor 2A, sequence (P28223 whole entry): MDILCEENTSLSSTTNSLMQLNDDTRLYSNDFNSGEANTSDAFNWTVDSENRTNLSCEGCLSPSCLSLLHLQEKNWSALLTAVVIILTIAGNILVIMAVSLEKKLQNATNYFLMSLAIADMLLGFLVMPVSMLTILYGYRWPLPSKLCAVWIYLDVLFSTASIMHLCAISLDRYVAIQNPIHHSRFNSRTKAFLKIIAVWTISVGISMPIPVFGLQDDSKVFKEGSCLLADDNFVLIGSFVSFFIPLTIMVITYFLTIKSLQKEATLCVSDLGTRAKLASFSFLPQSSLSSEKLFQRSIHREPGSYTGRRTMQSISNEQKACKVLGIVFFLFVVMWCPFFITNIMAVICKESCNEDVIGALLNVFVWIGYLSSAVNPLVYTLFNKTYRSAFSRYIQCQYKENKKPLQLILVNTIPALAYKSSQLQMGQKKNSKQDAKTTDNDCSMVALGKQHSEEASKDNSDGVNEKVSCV

| SMILES | pKi [1] | pKi [2] | Activity [3] | Activity [4] | Activity [5] | further results |
| --- | --- | --- | --- | --- | --- | --- |
| CC1CC2(C)CC(=O)C1C1C(=O)N(OCCCN3CCN(c4ccccc4)CC3)C(=O)C12 (configuration not stated) | 6.21 | 6.52 | – | – | – | – |
| CC1CC2(C)CC(=O)C1C1C(=O)N(CCCCN3CCN(c4ccccc4)CC3)C(=O)C12 (configuration not stated) | 7.30 | 6.74 | Not Active | inactive | inactive | – |
| COc1ccccc1N1CCN(CCCON2C(=O)C3C4C(=O)CC(C)(CC4C)C3C2=O)CC1 (configuration not stated) | 6.91 | 6.20 | Not Active | inactive | inactive | Time [6]: 83.5 s; Time [7]: 31.2 s; Time [8]: 123.7 s; Time [9]: 63.5 s; Time [10]: 29.4 s |
| CC1CC2(C)CC(=O)C1C1C(=O)N(OCCCN3CCN(c4cccc(Cl)c4)CC3)C(=O)C12 (configuration not stated) | 7.04 | 6.96 | Not Active | inactive | inactive | – |
| CC1CC2(C)CC(=O)C1C1C(=O)N(CCCN3CCN(c4ccccc4)CC3)C(=O)C12 (configuration not stated) | 6.46 | 6.53 | – | – | – | – |
| CC(=O)OC12C=C(C)C(C(C)C1)C1C(=O)N(CCCN3CCN(c4ccccc4)CC3)C(=O)C12 (configuration not stated) | 6.53 | 6.24 | – | – | – | – |
| CC1CC2(C)CC(=O)C1C1C(=O)N(OCCCN3CCN(c4ccccc4F)CC3)C(=O)C12 (configuration not stated) | 6.48 | 6.04 | – | – | – | – |
| COc1ccccc1N1CCN(CCCON2C(=O)C3C4C=CC(OC)(CC4)C3C2=O)CC1 (configuration not stated) | 7.51 | 5.86 | – | – | – | – |
| CN(C)CCCN1c2ccccc2CCc2ccccc21 [IMIPRAMINE] | – | – | – | – | – | Time [11]: 69.5 s |
| CC(=O)OC12C=C(C)C(C(C)C1)C1C(=O)N(CCCCN3CCN(Cc4ccccc4)CC3)C(=O)C12 (configuration not stated) | 5.85 | 5.01 | – | – | – | – |
| COc1ccccc1N1CCN(CCCCN2C(=O)C3C4C(=O)CC(OC(C)=O)(CC4(C)C)C3C2=O)CC1 (configuration not stated) | 7.66 | 6.11 | – | – | – | – |
| CC(=O)OC12C=C(C)C(C(C)C1)C1C(=O)N(CCCCN3CCN(c4ccccn4)CC3)C(=O)C12 (configuration not stated) | 7.01 | 6.02 | Not Active | inactive | inactive | – |
| COc1ccccc1N1CCN(CCCCN2C(=O)C3C4C(C)=CC(OC(C)=O)(CC4C)C3C2=O)CC1 (configuration not stated) | 8.00 | 6.13 | Not Active | inactive | inactive | Time [7]: 71.7 s; Time [9]: 113.8 s; Ratio Ki [12]: 74 |
| CC(=O)OC12C=C(C)C(C(C)C1)C1C(=O)N(OCCCN3CCN(c4ccccc4)CC3)C(=O)C12 (configuration not stated) | 6.94 | 6.43 | Not Active | inactive | inactive | – |
| CC(=O)OC12C=C(C)C(C(C)C1)C1C(=O)N(OCCCN3CCN(c4cccc(Cl)c4)CC3)C(=O)C12 (configuration not stated) | 7.43 | 6.42 | Not Active | inactive | inactive | – |
| COc1ccccc1N1CCN(CCCCN2C(=O)C3C4C(=O)CC(C)(CC4C)C3C2=O)CC1 (configuration not stated) | 7.60 | 6.28 | Not Active | inactive | inactive | – |
| CC1CC2(C)CC(=O)C1C1C(=O)N(CCCCN3CCN(Cc4ccccc4)CC3)C(=O)C12 (configuration not stated) | 5.56 | 5.68 | – | – | – | – |
| CCOC12CCC(C(=O)C1)C1C(=O)N(CCCCN3CCN(c4ccccc4OC)CC3)C(=O)C12 (configuration not stated) | 7.59 | 5.55 | – | – | – | – |
| CC(=O)OC12C=C(C)C(C(C)C1)C1C(=O)N(OCCCN3CCN(c4ccccc4F)CC3)C(=O)C12 (configuration not stated) | 7.10 | 5.97 | Not Active | inactive | inactive | Time [6]: 56.8 s; Time [7]: 27.5 s; Time [8]: 114.3 s; Time [9]: 48.3 s; Time [10]: 18.4 s |
| COc1ccccc1N1CCN(CCCN2C(=O)C3C4C(=O)CC(C)(CC4C)C3C2=O)CC1 (configuration not stated) | 7.36 | 6.37 | Not Active | inactive | inactive | – |
| COc1ccccc1N1CCN(CCCN2C(=O)C3C4C(C)=CC(OC(C)=O)(CC4C)C3C2=O)CC1 (configuration not stated) | 7.46 | 5.99 | Not Active | inactive | inactive | – |
| CC1CC2(C)CC(=O)C1C1C(=O)N(CCCCN3CCN(c4ccccn4)CC3)C(=O)C12 (configuration not stated) | 6.69 | 6.24 | – | – | – | – |
| CC(=O)OC12C=C(C)C(C(C)C1)C1C(=O)N(CCCCN3CCN(c4ccc(F)cc4)CC3)C(=O)C12 (configuration not stated) | 6.54 | 6.77 | – | – | – | – |
| CC(=O)OC12C=C(C)C(C(C)C1)C1C(=O)N(OCCCN3CCN(c4ccccn4)CC3)C(=O)C12 (configuration not stated) | 6.70 | 5.74 | – | – | – | – |
| CC(=O)OC12C=C(C)C(C(C)C1)C1C(=O)N(CCCCN3CCN(c4ncccn4)CC3)C(=O)C12 (configuration not stated) | 6.10 | 5.22 | – | – | – | – |
| CC1CC2(C)CC(=O)C1C1C(=O)N(CCCCN3CCN(c4ncccn4)CC3)C(=O)C12 (configuration not stated) | 5.82 | 5.47 | – | – | – | – |
| COc1ccccc1N1CCN(CCCON2C(=O)C3C4C(C)=CC(OC(C)=O)(CC4C)C3C2=O)CC1 (configuration not stated) | 7.57 | 6.17 | Not Active | inactive | inactive | – |
| CC(=O)OC12C=C(C)C(C(C)C1)C1C(=O)N(CCCCN3CCN(c4ccccc4)CC3)C(=O)C12 (configuration not stated) | 7.47 | 6.54 | Not Active | inactive | inactive | – |
| CC1CC2(C)CC(=O)C1C1C(=O)N(CCCCN3CCN(c4ccc(F)cc4)CC3)C(=O)C12 (configuration not stated) | 6.28 | 6.99 | Not Active | inactive | inactive | – |
